What was measured:
Nucleic Acid [1] = assay: Binding affinity to RNA 3'-CAUGGAAAGGCC-5' assessed as change in melting temperature; format: nucleic-acid assay
Nucleic Acid [2] = assay: Binding affinity to RNA 3'-CAUGGAAAGGCC-5' assessed as melting temperature; format: nucleic-acid assay
[3] = Chemical stability in presence of snake venom phosphodiesterase at 50 uM and pH 8.4; format: physicochemical; details: buffer
Outline: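 Oligonucleotides (50 μM) incubated at 37 °C in 50 mM Tris-HCl (pH 8.5) with 72 mM NaCl, 14 mM MgCl2 and 2.5 × 10^-4 U/ml snake venom phosphodiesterase; hydrolysis followed over time.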

Nucleic Acid [4] = assay: Binding affinity to RNA 3'-CAUGGCAAGGCC-5' assessed as melting temperature; format: nucleic-acid assay
Nucleic Acid [5] = assay: Binding affinity to RNA 3'-CAUGGGAAGGCC-5' assessed as melting temperature; format: nucleic-acid assay
Nucleic Acid [6] = assay: Binding affinity to RNA 3'-CAUGGUAAGGCC-5' assessed as melting temperature; format: nucleic-acid assay

Structure (SMILES)	ΔTm (Nucleic Acid [1]) [°C]	Tm (Nucleic Acid [2]) [°C]	Stability [3]	Tm (Nucleic Acid [4]) [°C]	Tm (Nucleic Acid [5]) [°C]	Tm (Nucleic Acid [6]) [°C]
CO[C@@H]1[C@H](OP(=O)(O)OC[C@H]2O[C@@H](n3ccc(=O)[nH]c3=O)[C@H](OC(=O)NCCCCN)[C@@H]2OP(=O)(O)OC[C@H]2O[C@@H](n3ccc(=O)[nH]c3=O)[C@H](OC)[C@@H]2OP(=O)(O)OC[C@H]2O[C@@H](n3ccc(=O)[nH]c3=O)[C@H](OC(=O)NCCCCN)[C@@H]2OP(=O)(O)OC[C@H]2O[C@@H](n3ccc(N)nc3=O)[C@H](OC)[C@@H]2OP(=O)(O)OC[C@H]2O[C@@H](n3ccc(N)nc3=O)[C@H](OC)[C@@H]2OP(=O)(O)OC[C@H]2O[C@@H](n3cnc4c(=O)[nH]c(N)nc43)[C@H](OC)[C@@H]2OP(=O)(O)OC[C@H]2O[C@@H](n3cnc4c(=O)[nH]c(N)nc43)[C@H](OC)[C@@H]2O)[C@@H](COP(=O)(O)O[C@H]2[C@@H](OC)[C@H](n3ccc(N)nc3=O)O[C@@H]2COP(=O)(O)O[C@H]2[C@@H](OC)[C@H](n3cnc4c(N)ncnc43)O[C@@H]2COP(=O)(O)O[C@H]2[C@@H](OC)[C@H](n3ccc(=O)[nH]c3=O)O[C@@H]2COP(=O)(O)O[C@H]2[C@@H](OC)[C@H](n3cnc4c(=O)[nH]c(N)nc43)O[C@@H]2CO)O[C@H]1n1ccc(N)nc1=O	18	61	–	–	–	–
Cc1cn([C@H]2C[C@H](O)[C@@H](COP(=O)(O)O[C@H]3[C@@H](OC(=O)NCCCCN)[C@H](n4ccc(=O)[nH]c4=O)O[C@@H]3COP(=O)(O)O[C@H]3[C@@H](OC(=O)NCCCCN)[C@H](n4ccc(=O)[nH]c4=O)O[C@@H]3CO)O2)c(=O)[nH]c1=O	–	–	Stable	–	–	–
CO[C@@H]1[C@H](OP(=O)(O)OC[C@H]2O[C@@H](n3ccc(=O)[nH]c3=O)[C@H](OC)[C@@H]2OP(=O)(O)OC[C@H]2O[C@@H](n3ccc(=O)[nH]c3=O)[C@H](OC)[C@@H]2OP(=O)(O)OC[C@H]2O[C@@H](n3ccc(=O)[nH]c3=O)[C@H](OC)[C@@H]2OP(=O)(O)OC[C@H]2O[C@@H](n3ccc(N)nc3=O)[C@H](OC)[C@@H]2OP(=O)(O)OC[C@H]2O[C@@H](n3ccc(N)nc3=O)[C@H](OC)[C@@H]2OP(=O)(O)OC[C@H]2O[C@@H](n3cnc4c(=O)[nH]c(N)nc43)[C@H](OC)[C@@H]2OP(=O)(O)OC[C@H]2O[C@@H](n3cnc4c(=O)[nH]c(N)nc43)[C@H](OC)[C@@H]2O)[C@@H](COP(=O)(O)O[C@H]2[C@@H](OC)[C@H](n3ccc(N)nc3=O)O[C@@H]2COP(=O)(O)O[C@H]2[C@@H](OC)[C@H](n3cnc4c(N)ncnc43)O[C@@H]2COP(=O)(O)O[C@H]2[C@@H](OC)[C@H](n3ccc(=O)[nH]c3=O)O[C@@H]2COP(=O)(O)O[C@H]2[C@@H](OC)[C@H](n3cnc4c(=O)[nH]c(N)nc43)O[C@@H]2CO)O[C@H]1n1ccc(N)nc1=O	–	–	–	57	63	58
CO[C@@H]1[C@H](OP(=O)(O)OC[C@H]2O[C@@H](n3ccc(=O)[nH]c3=O)[C@H](OC)[C@@H]2OP(=O)(O)OC[C@H]2O[C@@H](n3ccc(=O)[nH]c3=O)[C@H](OC)[C@@H]2OP(=O)(O)OC[C@H]2O[C@@H](n3ccc(=O)[nH]c3=O)[C@H](OC(=O)NCCCCN)[C@@H]2OP(=O)(O)OC[C@H]2O[C@@H](n3ccc(N)nc3=O)[C@H](OC)[C@@H]2OP(=O)(O)OC[C@H]2O[C@@H](n3ccc(N)nc3=O)[C@H](OC)[C@@H]2OP(=O)(O)OC[C@H]2O[C@@H](n3cnc4c(=O)[nH]c(N)nc43)[C@H](OC)[C@@H]2OP(=O)(O)OC[C@H]2O[C@@H](n3cnc4c(=O)[nH]c(N)nc43)[C@H](OC)[C@@H]2O)[C@@H](COP(=O)(O)O[C@H]2[C@@H](OC)[C@H](n3ccc(N)nc3=O)O[C@@H]2COP(=O)(O)O[C@H]2[C@@H](OC)[C@H](n3cnc4c(N)ncnc43)O[C@@H]2COP(=O)(O)O[C@H]2[C@@H](OC(=O)NCCCCN)[C@H](n3ccc(=O)[nH]c3=O)O[C@@H]2COP(=O)(O)O[C@H]2[C@@H](OC)[C@H](n3cnc4c(=O)[nH]c(N)nc43)O[C@@H]2CO)O[C@H]1n1ccc(N)nc1=O	14	61	–	–	–	–
CO[C@@H]1[C@H](OP(=O)(O)OC[C@H]2O[C@@H](n3ccc(=O)[nH]c3=O)[C@H](OC(N)=O)[C@@H]2OP(=O)(O)OC[C@H]2O[C@@H](n3ccc(=O)[nH]c3=O)[C@H](OC)[C@@H]2OP(=O)(O)OC[C@H]2O[C@@H](n3ccc(=O)[nH]c3=O)[C@H](OC(N)=O)[C@@H]2OP(=O)(O)OC[C@H]2O[C@@H](n3ccc(N)nc3=O)[C@H](OC)[C@@H]2OP(=O)(O)OC[C@H]2O[C@@H](n3ccc(N)nc3=O)[C@H](OC)[C@@H]2OP(=O)(O)OC[C@H]2O[C@@H](n3cnc4c(=O)[nH]c(N)nc43)[C@H](OC)[C@@H]2OP(=O)(O)OC[C@H]2O[C@@H](n3cnc4c(=O)[nH]c(N)nc43)[C@H](OC)[C@@H]2O)[C@@H](COP(=O)(O)O[C@H]2[C@@H](OC)[C@H](n3ccc(N)nc3=O)O[C@@H]2COP(=O)(O)O[C@H]2[C@@H](OC)[C@H](n3cnc4c(N)ncnc43)O[C@@H]2COP(=O)(O)O[C@H]2[C@@H](OC)[C@H](n3ccc(=O)[nH]c3=O)O[C@@H]2COP(=O)(O)O[C@H]2[C@@H](OC)[C@H](n3cnc4c(=O)[nH]c(N)nc43)O[C@@H]2CO)O[C@H]1n1ccc(N)nc1=O	–	43	–	–	–	–
CO[C@@H]1[C@H](OP(=O)(O)OC[C@H]2O[C@@H](n3ccc(=O)[nH]c3=O)[C@H](OC)[C@@H]2OP(=O)(O)OC[C@H]2O[C@@H](n3ccc(=O)[nH]c3=O)[C@H](OC)[C@@H]2OP(=O)(O)OC[C@H]2O[C@@H](n3ccc(=O)[nH]c3=O)[C@H](OC(N)=O)[C@@H]2OP(=O)(O)OC[C@H]2O[C@@H](n3ccc(N)nc3=O)[C@H](OC)[C@@H]2OP(=O)(O)OC[C@H]2O[C@@H](n3ccc(N)nc3=O)[C@H](OC)[C@@H]2OP(=O)(O)OC[C@H]2O[C@@H](n3cnc4c(=O)[nH]c(N)nc43)[C@H](OC)[C@@H]2OP(=O)(O)OC[C@H]2O[C@@H](n3cnc4c(=O)[nH]c(N)nc43)[C@H](OC)[C@@H]2O)[C@@H](COP(=O)(O)O[C@H]2[C@@H](OC)[C@H](n3ccc(N)nc3=O)O[C@@H]2COP(=O)(O)O[C@H]2[C@@H](OC)[C@H](n3cnc4c(N)ncnc43)O[C@@H]2COP(=O)(O)O[C@H]2[C@@H](OC(N)=O)[C@H](n3ccc(=O)[nH]c3=O)O[C@@H]2COP(=O)(O)O[C@H]2[C@@H](OC)[C@H](n3cnc4c(=O)[nH]c(N)nc43)O[C@@H]2CO)O[C@H]1n1ccc(N)nc1=O	–	47	–	–	–	–
CO[C@@H]1[C@H](OP(=O)(O)OC[C@H]2O[C@@H](n3ccc(=O)[nH]c3=O)[C@H](OC(=O)NCCCCN)[C@@H]2OP(=O)(O)OC[C@H]2O[C@@H](n3ccc(=O)[nH]c3=O)[C@H](OC)[C@@H]2OP(=O)(O)OC[C@H]2O[C@@H](n3ccc(=O)[nH]c3=O)[C@H](OC)[C@@H]2OP(=O)(O)OC[C@H]2O[C@@H](n3ccc(N)nc3=O)[C@H](OC)[C@@H]2OP(=O)(O)OC[C@H]2O[C@@H](n3ccc(N)nc3=O)[C@H](OC)[C@@H]2OP(=O)(O)OC[C@H]2O[C@@H](n3cnc4c(=O)[nH]c(N)nc43)[C@H](OC)[C@@H]2OP(=O)(O)OC[C@H]2O[C@@H](n3cnc4c(=O)[nH]c(N)nc43)[C@H](OC)[C@@H]2O)[C@@H](COP(=O)(O)O[C@H]2[C@@H](OC)[C@H](n3ccc(N)nc3=O)O[C@@H]2COP(=O)(O)O[C@H]2[C@@H](OC)[C@H](n3cnc4c(N)ncnc43)O[C@@H]2COP(=O)(O)O[C@H]2[C@@H](OC)[C@H](n3ccc(=O)[nH]c3=O)O[C@@H]2COP(=O)(O)O[C@H]2[C@@H](OC)[C@H](n3cnc4c(=O)[nH]c(N)nc43)O[C@@H]2CO)O[C@H]1n1ccc(N)nc1=O	4	69	–	57	68	59

— ChEMBL document CHEMBL2157935, “Synthesis and properties of cationic 2'-O-[N-(4-aminobutyl)carbamoyl] modified oligonucleotides” (Bioorg Med Chem Lett, 2012)
